Bioassay records (PubChem)
Compounds with a hit are over-represented: about 2.8% of the library has one in this group of screens.
Yeast growth inh – chemicals that inhibit yeast BB579 growth in restrictive medium (lifespan-shortening candidates). S. cerevisiae BB579 growth, OD615, 48 h. inhibition, % at 10 µM. 140,000 tested, 0.51% active;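 active = inhibition above a set limit, 3 SD over the mean compound inhibition, cut at about 44% in these data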
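Assay system – yeast BB579 (DeaD) · Dosing – single compound dose of 10 µM, 0.25% DMSO final · Detection – OD615 turbidity measurement · Buffer or medium – CSMM-D restrictive synthetic medium containing dextrose (glucose) · Benchmarks – positive control amphotericin B 10 µg/mL · Incubation – 48 h exposure, 30 °C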
sdo1 growth – compounds rescuing growth of sdo1-depleted yeast, bone marrow failure model | S. cerevisiae sdo1-depleted JHY4D growth rescue, OD600 30 h; active compounds read high; pdr5 snq2 efflux-pump mutant strain | z-score at 10 µM | 140,000 tested, 0.21% active | AID 817;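 active = z-score above 3 at both the 24 hr and the 30 hr optical density reads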
Yeast lifespan up – yeast lifespan extension; S. cerevisiae growth with nicotinamide, OD615; deaD strain in restrictive glucose medium; AID 775; inhibition of the nicotinamide effect, % at 10 µM; 130,000 tested, 0.68% active;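 active = inhibition above a set limit, placed 3 SD over the median of all compounds, cut at about 26% in these data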
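assay system = DeaD-strain S. cerevisiae | measured by = absorbance at 615 nm | probe or stimulus = nicotinamide 1.5 mM | buffer or medium = CSMM-D glucose medium, restrictive | times = 48 h at 30 °C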
HCT116 bCat-KO – beta-catenin-lacking colon tumor cell growth suppression | HCT116 beta-catenin knockout viability, CellTiter-Glo, 60 h; active compounds read low | viability, % at 10 µM | 140,000 tested, 1.5% active | AID 818;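 active = viability at or under a set limit, the compound median less 4 SD, cut at about 6% in these data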
PTEN del growth – PTEN-deleted cell growth suppression; HCT116 PTEN-null viability, CellTiter-Glo, 60 h; active compounds read low; viability, % at 10 µM; 140,000 tested, 1.2% active; AID 827;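 active = viability at or below a set limit, 4 SD under the median of all tested compounds, cut at about 3.7% in these data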;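 also: PTEN knockout HCT116 line with beta catenin targeted HCT116 as companion control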
sdo1 rescue conf – SDO1-depleted yeast growth rescue confirmation; shares compounds with sdo1 growth; OD recovery (no concentration beside the values); 440 tested, 44% active; AID 949; S. cerevisiae JHY4D (SDO1-depleted) growth rescue, OD600, 30 h; active compounds read high; efflux-deficient strain, SNQ2 and PDR5 mutated;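 active = yeast growth recovered at 30 hours, either rising with dose fitted slope above 0.001 or with average optical density gain above 0.07, some results past the limit were not filed as active; inactive = growth falling with dose or no effect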
Numbers stand for hits; - = inactive; . = not tested or not shown.

SMILES	Yeast growth inh	sdo1 growth	Yeast lifespan up	HCT116 bCat-KO	PTEN del growth	sdo1 rescue conf
COc1cccc(C(=O)Nc2ccc(NC(=O)C3CC3)cn2)c1	-	-	-	-	-	0.084
COc1ccc(CCN2C(=O)c3cccc4cccc(c34)C2=O)cc1OC	-	-	-	-	-	0.094
CCC(C)c1ccc(NC(=S)Nc2ccc(OC)cc2)cc1 (stereo not drawn)	-	-	-	-	-	.
Cc1nc(Nc2ccc(S(N)(=O)=O)cc2)oc1C	-	6.5	-	-	-	-
CN1C(=O)c2ccc(N(C)C)cc2C1=O	-	-	.	-	-	.
COc1ccc(-n2cnnc2SCc2cnc(-c3ccccc3)s2)cc1	-	3.1	-	-	-	-
O=C1C2CC=CCC2C(=O)N1c1ccc(NCCc2ccc(O)cc2)c([N+](=O)[O-])c1 (stereo not drawn)	-	-	-	-	-	.
COc1ccc(NC(=O)COC(=O)/C=C/C(=O)OCC(=O)Nc2ccc(OC)c(Cl)c2)cc1Cl	-	-	-	-	-	-
CN(C)c1ccc(/C=N/N=C2/NC(=O)/C(=C/c3ccc([N+](=O)[O-])cc3)S2)cc1	-	-	-	-	-	.
Cc1nc2ccccc2c2c1C(=O)N(C(C)C)C2=O	-	-	-	-	-	.
CCOC(=O)c1c(NC(=O)OC)sc(C(=O)N(CC)CC)c1C	-	-	-	-	-	.
Cc1cccc(NC(=O)Cc2ccc(F)cc2)c1	-	6.8	-	-	-	0.075
COc1ccc2nc(SC(C(=O)c3ccccc3)c3ccccc3)nc(C)c2c1 (stereo not drawn)	-	-	-	-	-	-
CCCCCCCC#Cc1ccccc1/C=N/S(=O)c1ccc(C)cc1 (stereo not drawn)	-	13	36	-	-	-
COc1ccc2nc3ccccc3nc2c1NC(=O)c1ccc(Cl)cc1Cl	-	-	-	-	-	-
COc1ccc(-c2cc(-c3ccc(Br)cc3)nc3ncnn23)cc1OC	-	-	-	-	-	.
Cc1ccc(-n2nnnc2-c2nc3ccccc3s2)cc1	-	-	-	-	-	.
COc1ccc(NC(=O)C(CC(C)C)NC(=O)c2ccccc2C)cn1 (stereo not drawn)	-	-	-	-	-	.
Cc1cc(C)nc(Sc2nc(Nc3ccccc3)nc(Sc3nc(C)cc(C)n3)n2)n1	-	-	-	-	-	.
COc1cc(/C=N/NC(=O)c2ccoc2C)ccc1O	-	-	-	-	-	0.074
CCOC(=O)C1CCCN(C(=O)CSc2ccccc2)C1 (stereo not drawn)	-	-	-	-	-	.
O=C(CSc1ncn[nH]1)Nc1nc(-c2ccccc2)ns1	-	-	-	-	-	-
CN(C)c1ccc(/C=[N+](\[O-])C2N(c3ccccc3)C(=S)SC2(C)C)cc1 (stereo not drawn)	-	7.9	-	-	-	-
CN1CCN(CC(=O)Nc2ccc(OCc3ccccc3)cc2)CC1	-	4.4	-	-	-	-
N#Cc1cnn2cc(-c3ncc(C(F)(F)F)cc3Cl)cnc12	-	7.3	-	-	-	0.078
SMILES	Yeast growth inh	sdo1 growth	Yeast lifespan up	HCT116 bCat-KO	PTEN del growth	sdo1 rescue conf
CSc1nc2nccc(-c3ccc(Cl)cc3)n2n1	-	-	-	-	-	.
O=C(CN1CCOCC1)Nc1ccccc1Sc1ccccc1	-	-	-	-	-	.
N#CC(C(=O)C1CCCCC1)c1nc2ccccc2[nH]1 (stereo not drawn)	-	8.8	-	-	-	-
Cc1ccc(S(=O)(=O)Nc2nonc2C)cc1	-	-	-	-	-	.
CN(CC(=O)NCc1cccnc1)S(=O)(=O)c1ccc2c(c1)c(=O)n(C)c(=O)n2C	-	3	-	-	-	0.074
O=C(CSc1nnc(CCCN2C(=O)c3cccc4cccc(c34)C2=O)n1-c1ccccc1)N1CCN(CCO)CC1	-	-	-	-	-	.
CCOC(=O)c1[nH]c(COC(=O)C2CC(=O)N(Cc3ccccc3)C2)c(C(=O)OCC)c1C (stereo not drawn)	-	4.6	-	-	-	-
O=C(Nc1ccc(S(=O)(=O)N2CCCCCC2)cc1)c1ccco1	-	-	-	-	-	-
NC(=O)CCn1nc(-c2ccc(Cl)cc2)c2ccccc2c1=O	-	4.3	-	-	-	0.077
CCOc1ccccc1/C=N/Nc1ccccc1[N+](=O)[O-]	-	-	-	-	-	-
Cc1ccc2c(CC(=O)NNC(=O)c3ccccc3)coc2c1	-	6.7	-	-	-	0.084
CC(=O)Nc1ccc2nc(-c3ccccc3)cn2c1	-	-	-	-	-	.
COc1ccc(S(=O)(=O)N2CCCC(C(=O)O)C2)cc1 (stereo not drawn)	-	-	-	-	-	-
Cc1ccc(S(=O)(=O)N2CC=C(c3ccc(F)cc3)CC2)cc1	-	7.1	-	-	-	-
Cc1cccc(NC(=O)CSc2nc3ccccc3c3nc(CCc4c(C)n[nH]c4C)nn23)c1	-	-	-	-	-	.
c1ccc(-c2cc3c(ccc4nonc43)nn2)cc1	-	-	-	-	-	.
CC(NC(=O)c1sc2ccccc2c1Cl)C1CCCO1 (stereo not drawn)	-	4	-	-	-	-
S=c1[nH]nc(-c2ccc3ccccc3n2)n1Cc1ccccc1	-	-	-	-	-	.
Oc1ccc(/C=N/Nc2cccc3cccnc23)c(O)c1	-	-	-	-	-	.
Cc1ccc(C(=O)COC(=O)CCC(=O)NC2CCCCC2)cc1C	-	8.2	-	-	-	-
O=C(c1ccccc1Sc1c(Cl)cccc1[N+](=O)[O-])N1CCOCC1	-	-	-	-	-	.
COc1ccc(OC)c(NC(=S)NCCN2CCOCC2)c1	-	3.9	-	-	-	-
COc1ccc(C2=NOC(C(=O)Nc3cccnc3)C2)cc1 (stereo not drawn)	-	3.5	-	-	-	-
CCC1(C)Cc2ccccc2-c2nc(NCCCO)n(-c3ccccc3)c(=O)c21 (stereo not drawn)	-	5.8	-	-	-	-
Cc1ccc(N=Nc2c(N)n(-c3ccccc3)[nH]c2=O)cc1	-	-	-	-	-	.
SMILES	Yeast growth inh	sdo1 growth	Yeast lifespan up	HCT116 bCat-KO	PTEN del growth	sdo1 rescue conf
COC(=O)C(C)N(C(=O)c1cccc(Cl)c1)c1c(C)cccc1C (stereo not drawn)	-	5.6	-	-	-	-
O=C(Nc1ccccc1)Nc1nnc(CSCc2ccccc2Cl)s1	-	-	-	-	-	.
CCOC(=O)c1nnn(-c2nonc2N)c1CN1CCc2ccccc2C1	-	11	62	-	-	0.11
CSc1cccc(NC(=O)CN(Cc2ccc(Cl)cc2)S(C)(=O)=O)c1	-	-	-	-	-	.
S=C(NCc1ccco1)N/N=C/c1ccc(Cl)cc1	-	8.4	-	-	-	0.079
COc1cccc(C2=NOC(C(=O)Nc3cccnc3)C2)c1 (stereo not drawn)	-	-	-	-	-	.
Cc1ccc(-n2[nH]c(C)c(C=Nc3cc(C)ccn3)c2=O)cc1	-	9.4	-	-	-	0.07
